Consider 12 molecules from ChEMBL document CHEMBL1129280, “3-Benzisothiazolylpiperazine derivatives as potential atypical antipsychotic agents” (J Med Chem, 1996).

Structures are written as SMILES.

For orientation: Ki means a dissociation constant, usually derived from enzyme kinetics or from competition with a known ligand. Read a high Ki as a looser hold on the target. As a reminder, the ED50 is the dose at which the effect has come halfway, by size or by number of responders. A low value points to an effect at a small dose.

Test [1] concerns the target T1, Adrenergic receptor alpha-1 (Rattus norvegicus, UniProt P15823+P23944+P43140).
T1 sequence (P15823 whole entry): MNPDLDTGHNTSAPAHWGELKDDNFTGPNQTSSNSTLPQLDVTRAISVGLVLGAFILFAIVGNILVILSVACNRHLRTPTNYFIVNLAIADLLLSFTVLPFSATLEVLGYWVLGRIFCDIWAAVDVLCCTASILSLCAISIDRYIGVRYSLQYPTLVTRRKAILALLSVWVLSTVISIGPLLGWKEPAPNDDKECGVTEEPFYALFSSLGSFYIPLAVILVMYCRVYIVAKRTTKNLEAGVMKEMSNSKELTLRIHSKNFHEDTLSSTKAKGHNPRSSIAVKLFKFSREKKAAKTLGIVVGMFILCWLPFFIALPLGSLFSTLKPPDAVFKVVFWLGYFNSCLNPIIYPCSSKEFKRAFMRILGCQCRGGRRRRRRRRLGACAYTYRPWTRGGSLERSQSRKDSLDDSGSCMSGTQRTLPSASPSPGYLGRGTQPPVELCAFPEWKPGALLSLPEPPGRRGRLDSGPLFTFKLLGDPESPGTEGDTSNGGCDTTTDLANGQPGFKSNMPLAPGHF
T1 sequence (P23944 whole entry): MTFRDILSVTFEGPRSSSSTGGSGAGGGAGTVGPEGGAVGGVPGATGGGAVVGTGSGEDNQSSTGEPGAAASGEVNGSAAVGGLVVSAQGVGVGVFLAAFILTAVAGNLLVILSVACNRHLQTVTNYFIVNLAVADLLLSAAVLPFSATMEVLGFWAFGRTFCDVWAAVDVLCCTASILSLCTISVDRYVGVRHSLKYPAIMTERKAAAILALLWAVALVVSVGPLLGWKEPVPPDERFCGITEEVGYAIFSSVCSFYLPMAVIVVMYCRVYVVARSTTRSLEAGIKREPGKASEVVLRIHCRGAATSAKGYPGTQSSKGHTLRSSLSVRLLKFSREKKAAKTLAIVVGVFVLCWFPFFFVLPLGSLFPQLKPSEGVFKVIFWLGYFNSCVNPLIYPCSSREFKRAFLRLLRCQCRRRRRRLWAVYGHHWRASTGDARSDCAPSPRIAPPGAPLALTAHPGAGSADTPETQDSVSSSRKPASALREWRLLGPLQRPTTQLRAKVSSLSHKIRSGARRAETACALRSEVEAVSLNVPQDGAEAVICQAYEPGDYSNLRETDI
T1 sequence (P43140 whole entry): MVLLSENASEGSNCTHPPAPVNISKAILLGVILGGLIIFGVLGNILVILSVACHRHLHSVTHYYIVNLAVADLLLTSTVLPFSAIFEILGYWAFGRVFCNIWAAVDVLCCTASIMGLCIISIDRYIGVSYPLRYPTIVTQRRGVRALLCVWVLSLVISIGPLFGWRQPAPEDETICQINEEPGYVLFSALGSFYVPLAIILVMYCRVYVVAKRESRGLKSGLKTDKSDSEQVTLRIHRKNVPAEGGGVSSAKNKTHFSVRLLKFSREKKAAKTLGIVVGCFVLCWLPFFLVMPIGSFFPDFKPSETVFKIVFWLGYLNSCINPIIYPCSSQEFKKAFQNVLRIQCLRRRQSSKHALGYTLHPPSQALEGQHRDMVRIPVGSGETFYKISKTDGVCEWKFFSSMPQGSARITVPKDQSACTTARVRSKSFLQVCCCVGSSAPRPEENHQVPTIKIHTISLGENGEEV
Nature of the test: Displacement of [3H]prazosin from rat brain Alpha-1 adrenergic receptor. For orientation: Displacement assays read how much labelled ligand stays bound in the presence of the test substance.

Test [2] addresses T1, Adrenergic receptor alpha-1. Nature of the test: Displacement of [3H]prazosin from Alpha-1 adrenergic receptor in rat brain. In kind it is tissue-based.
Test [3] deals with Rattus norvegicus. Nature of the test: Dose inhibiting conditioned avoidance response in rats after oral administration. In kind it is functional. The method, boiled down: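 Each test day, 30 predrug avoidance trials in the morning; in the afternoon, oral compound or vehicle, then 30 more trials starting 120 min later. Predrug and postdrug avoidances compared by repeated-measures ANOVA with Newman-Keuls test; ID50 from linear regression of dose-response data.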

Test [4] concerns Rattus norvegicus. Nature of the test: Dose (administered orally) inhibiting amphetamine-induced locomotor behavior in rats. In kind it is functional. As to conditions: po.
Test [5] has as its system Rattus norvegicus. Briefly: Dose (administered orally) inhibiting apomorphine-induced stereotypy in rats. Format: functional. As to conditions: po. The method, boiled down:
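Rats dosed orally with vehicle or compound and observed in clear cages; apomorphine HCl 0.75 mg/kg sc given 3 h later. Stereotypy rated blind on a 0–4 scale starting 10 min after apomorphine, every 10 min, five ratings in all.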

The test system of test [6] is Rattus norvegicus. Briefly: Dose (administered orally) inhibiting spontaneous locomotor behavior in rats. In kind it is functional. As to conditions: po. The procedure, abridged:
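At the start of the 12 h dark cycle, rats were dosed orally with vehicle or compound and placed at once in unfamiliar activity chambers. Horizontal locomotion recorded over 4 h.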

Test [7] has as its system Rattus norvegicus. Nature of the test: Dose inducing catalepsy in rats after oral administration. Format: functional. The method, boiled down: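 Oral dose of compound or vehicle; rats tested 120 and 180 min later with forepaws on a horizontal bar (9 mm diameter, 10 cm high). Latency to climb down recorded, 90 s maximum, score averaged over two trials; 20 s mean immobility was the catalepsy criterion. ED20s dose extrapolated by linear regression.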

Take `O=C1CC2(CCCC2)CC(=O)N1CCCCN1CCN(c2nsc3ccccc23)CC1` [TIOSPIRONE]: the “Log Ki” value in test [1] is reported as -8.83. The molecule further displayed a Ki in test [2] of 1.5 nM. Moreover, the ED50 was found to be 11.7 mg/kg in test [3]; 4.8 mg/kg in test [4]; 18.8 mg/kg in test [5]; 15.5 mg/kg in test [6]; 20.1 mg/kg in test [7].

With `O=C1Cc2cc(CCN3CCN(c4nsc5ccccc45)CC3)c(F)cc2N1`, the “Log Ki” value in test [1] is -8.19. This molecule also registered a Ki in test [2] of 6.5 nM. The ED50 turned out to be 9 mg/kg in test [3]; 1 mg/kg in test [4]; 9.1 mg/kg in test [5]; 3.1 mg/kg in test [6]; 17.8 mg/kg in test [7].

Turning to `Oc1nc2ccc(CCN3CCN(c4nsc5ccccc45)CC3)cc2o1`, the “Log Ki” value in test [1] is -8.38. Further, in test [2], the Ki is reported as 4.2 nM. Moreover, the ED50 in test [3] is 17.8 mg/kg; in test [4], 4.2 mg/kg; in test [5], 21.6 mg/kg; in test [6], 9.8 mg/kg; in test [7], more than 32 mg/kg.

Take `Cc1nc2n(c(=O)c1CCN1CCC(c3noc4cc(F)ccc34)CC1)CCCC2` [RISPERIDONE]: the ED50 was 1.6 mg/kg in test [3]; 0.44 mg/kg in test [4]; 1.8 mg/kg in test [5]; 1.2 mg/kg in test [6]; 5.7 mg/kg in test [7].

With `O=C1Cc2cc(CCN3CCN(c4nsc5ccccc45)CC3)ccc2N1`, in test [1], the “Log Ki” value is given as -8.52. Further, the Ki in test [2] was 3 nM. The ED50 came out at 6.7 mg/kg in test [3]; 1.4 mg/kg in test [4]; 8.4 mg/kg in test [5]; 8.5 mg/kg in test [6]; 18.8 mg/kg in test [7].

With `Oc1nc2ccc(CCN3CCN(c4nsc5ccccc45)CC3)cc2s1`, the “Log Ki” value in test [1] is on record as -8.63. The Ki in test [2] is 2.3 nM. The ED50 was 12.3 mg/kg in test [3]; 2.7 mg/kg in test [4]; 23.8 mg/kg in test [5]; 2.7 mg/kg in test [6]; more than 56 mg/kg in test [7].

Take `CN1CCN(C2=Nc3cc(Cl)ccc3Nc3ccccc32)CC1` [CLOZAPINE]: the ED50 in test [3] is more than 17.8 mg/kg; in test [4], 12.8 mg/kg; in test [5], more than 32 mg/kg; in test [6] it was 8.18 mg/kg; in test [7], more than 32 mg/kg.

Consider `CC1(C)C(=O)Nc2ccc(CCN3CCN(c4nsc5ccccc45)CC3)cc21`, for which, in test [1], the “Log Ki” value is listed as -8.68. The Ki in test [2] was 2.1 nM. For the same molecule, the ED50 in test [3] amounted to 2.6 mg/kg; in test [4], 2.3 mg/kg; in test [5], 10 mg/kg; in test [6], 10.7 mg/kg; in test [7], 17.8 mg/kg.

Turning to `O=C1Nc2ccc(CCN3CCN(c4nsc5ccccc45)CC3)cc2C12CCCC2`, the “Log Ki” value in test [1] is -8.29. The molecule further showed an inhibitory constant (Ki) in test [2] of 5.1 nM. The ED50 in test [4] was determined as 5.8 mg/kg; in test [5] it was 9 mg/kg; in test [7], 32 mg/kg.

On to `CCN1C(=O)Cc2cc(CCN3CCN(c4nsc5ccccc45)CC3)ccc21`, for which, in test [1], the “Log Ki” value is reported as -8.35. In addition, the Ki in test [2] stood at 4.5 nM. For the same molecule, the ED50 came out at 1.8 mg/kg in test [3]; 1.1 mg/kg in test [4]; 4.7 mg/kg in test [5]; 2.1 mg/kg in test [6]; 10 mg/kg in test [7].

As for `O=C1Cc2cc(CCN3CCN(c4nsc5ccccc45)CC3)c(Cl)cc2N1` [ZIPRASIDONE], the “Log Ki” value in test [1] is listed as -7.98. The Ki in test [2] is recorded as 11 nM. Besides, the ED50 in test [3] stood at 2.6 mg/kg; in test [4], 1.5 mg/kg; in test [5] it was 2.4 mg/kg; in test [6], 8.9 mg/kg; in test [7] it was 12.1 mg/kg.

Regarding `O=C(CCCN1CCC(O)(c2ccc(Cl)cc2)CC1)c1ccc(F)cc1` [HALOPERIDOL], the ED50 in test [3] is 0.93 mg/kg; in test [4], 0.14 mg/kg; in test [5] it was 0.25 mg/kg; in test [6], 0.68 mg/kg; in test [7], 0.79 mg/kg.
